# Measurements as given in ChEMBL document CHEMBL2177098, “Synthesis and evaluation of novel ¹⁸F labeled 2-pyridinylbenzoxazole and 2-pyridinylbenzothiazole derivatives as ligands for positron emission tomography (PET) imaging of β-amyloid plaques” (J Med Chem, 2012).
# Assays:
# [1] = test system: Intestine; assay: Drug uptake in ICR mouse intestine assessed per organ at 370 kBq/100 ul, iv at 30 mins by gamma-counting analysis; assay type: ADME, organism-based; details: in vivo, 0.5 h
# How it was run: (§1)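 Male ICR mice (5 weeks, about 20 g) got 18F tracer in saline (370 KBq per 100 μL) via tail vein; n = 5 per time point, killed at 2, 10, 30, 60 min. Organs removed and γ-counted against diluted injectate; expressed as % injected dose per organ.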
# [2] = test system: Intestine; assay: Drug uptake in ICR mouse intestine assessed per organ at 370 kBq/100 ul, iv at 2 mins by gamma-counting analysis; assay type: ADME, organism-based; details: in vivo; how it was run: as §1
# [3] = test system: Stomach; assay: Drug uptake in ICR mouse stomach assessed per organ at 370 kBq/100 ul, iv at 60 mins by gamma-counting analysis; assay type: ADME, organism-based; details: in vivo, 1 h
# How it was run: (§2)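 Normal male ICR mice (5 weeks, about 20 g) received the ¹⁸F tracer in saline (370 KBq per 100 μL) by tail-vein injection. Groups of n = 5 were killed at 2, 10, 30 and 60 min. Organs were removed, weighed and γ-counted against diluted aliquots of the injectate, giving % dose per gram. Stomach and intestine were expressed per organ. The brain ratio is 2 min/60 min uptake. Values are mean ± SD.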
# [4] = test system: Stomach; assay: Drug uptake in ICR mouse stomach assessed per organ at 370 kBq/100 ul, iv at 10 mins by gamma-counting analysis; assay type: ADME, organism-based; details: in vivo; how it was run: as §1
# [5] = test system: Stomach; assay: Drug uptake in ICR mouse stomach assessed per organ at 370 kBq/100 ul, iv at 2 mins by gamma-counting analysis; assay type: ADME, organism-based; details: in vivo; how it was run: as §1
# [6] = test system: Kidney; assay: Drug uptake in ICR mouse kidney at 370 kBq/100 ul, iv at 60 mins by gamma-counting analysis; assay type: ADME, organism-based; details: in vivo, 1 h
# How it was run: (§3)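 Male ICR mice (5 weeks, about 20 g) got 18F tracer in saline (370 KBq per 100 μL) via tail vein; n = 5 per time point, killed at 2, 10, 30, 60 min. Organs weighed and γ-counted; percent dose per gram wet tissue from comparison with diluted injectate aliquots.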
# [7] = test system: Kidney; assay: Drug uptake in ICR mouse kidney at 370 kBq/100 ul, iv at 10 mins by gamma-counting analysis; assay type: ADME, organism-based; details: in vivo; how it was run: as §3
# [8] = test system: Lung; assay: Drug uptake in ICR mouse lung at 370 kBq/100 ul, iv at 60 mins by gamma-counting analysis; assay type: ADME, organism-based; details: in vivo, 1 h; how it was run: as §3
# [9] = test system: Kidney; assay: Drug uptake in ICR mouse kidney at 370 kBq/100 ul, iv at 2 mins by gamma-counting analysis; assay type: ADME, organism-based; details: in vivo; how it was run: as §3
# [10] = test system: Lung; assay: Drug uptake in ICR mouse lung at 370 kBq/100 ul, iv at 30 mins by gamma-counting analysis; assay type: ADME, organism-based; details: in vivo, 0.5 h; how it was run: as §3
# [11] = test system: Lung; assay: Drug uptake in ICR mouse lung at 370 kBq/100 ul, iv at 2 mins by gamma-counting analysis; assay type: ADME, organism-based; details: in vivo; how it was run: as §3
# [12] = test system: Spleen; assay: Drug uptake in ICR mouse spleen at 370 kBq/100 ul, iv at 60 mins by gamma-counting analysis; assay type: ADME, organism-based; details: in vivo, 1 h; how it was run: as §3
# [13] = test system: Liver; assay: Drug uptake in ICR mouse liver at 370 kBq/100 ul, iv at 30 mins by gamma-counting analysis; assay type: ADME, organism-based; details: in vivo, 0.5 h; how it was run: as §3
# [14] = test system: Liver; assay: Drug uptake in ICR mouse liver at 370 kBq/100 ul, iv at 2 mins by gamma-counting analysis; assay type: ADME, organism-based; details: in vivo; how it was run: as §3
# [15] = test system: Heart; assay: Drug uptake in ICR mouse heart at 370 kBq/100 ul, iv at 60 mins by gamma-counting analysis; assay type: ADME, organism-based; details: in vivo, 1 h; how it was run: as §3
# [16] = test system: Heart; assay: Drug uptake in ICR mouse heart at 370 kBq/100 ul, iv at 30 mins by gamma-counting analysis; assay type: ADME, organism-based; details: in vivo, 0.5 h; how it was run: as §3
# [17] = test system: Heart; assay: Drug uptake in ICR mouse heart at 370 kBq/100 ul, iv at 10 mins by gamma-counting analysis; assay type: ADME, organism-based; details: in vivo; how it was run: as §3
# [18] = test system: Brain; assay: Drug uptake in ICR mouse brain at 370 kBq/100 ul, iv at 60 mins by gamma-counting analysis; assay type: ADME, organism-based; details: in vivo, 1 h; how it was run: as §3
# [19] = test system: Brain; assay: Drug uptake in ICR mouse brain at 370 kBq/100 ul, iv at 30 mins by gamma-counting analysis; assay type: ADME, organism-based; details: in vivo, 0.5 h; how it was run: as §3
# [20] = test system: Brain; assay: Drug uptake in ICR mouse brain at 370 kBq/100 ul, iv at 2 mins by gamma-counting analysis; assay type: ADME, organism-based; details: in vivo; how it was run: as §3
# [21] = test system: Brain; assay: Drug uptake in healthy human brain at 370 KBq/100 ul after 1 hr by autoradiographic analysis; assay type: ADME, tissue-based; details: in vitro
# [22] = Displacement of [125I]-IMPY from amyloid beta (1 to 42) fibrils after 2 hrs by gamma-counting analysis
# How it was run: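 Competition binding with aggregated Aβ1-42 fibrils and [125I]IMPY (60000−100000 cpm/100 μL) in 0.05% BSA (1 mL total); inhibitors 10⁻⁴−10^−8.5 M in ethanol. Incubated 37 °C for 2 h, then GF/B vacuum filtration with PBS (0.02 M, pH 7.4) washes and γ counting. Three repeats; IC50 converted to Ki by Cheng−Prusoff.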
# [23] = test system: Brain; assay: Drug uptake in wild type C57BL6 mouse brain at 370 KBq/100 ul after 1 hr by autoradiographic analysis; assay type: ADME, tissue-based; details: in vitro
# How it was run: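 Paraffin brain sections from 12-month-old male control C57BL6 mice were deparaffinized through xylene and graded ethanol, then held in PBS (0.2 M, pH 7.4) for 30 min. They were incubated with the ¹⁸F tracer (370 KBq per 100 μL) for 1 h at room temperature. Sections were washed in 40% EtOH, rinsed with water for 1 min, dried, and exposed to a phosphor plate for 2 h. The same sections were then stained with thioflavin S.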
# [24] = Metabolic stability in mouse plasma at 1.85 MBq after 60 mins by HPLC analysis; assay type: ADME, cell-free; details: read-out: Stability
# How it was run: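 Purified tracer (1.85 MBq) was incubated with 100 μL mouse plasma at 37 °C for 2, 10, 30 and 60 min. Read-out was the percentage of activity remaining as intact tracer.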
# [25] = n-Octanol-PBS buffer partition coefficient, log D of the compound at 1.5 MBq after 3 mins at pH 7.4; assay type: physicochemical
# How it was run: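 The tracer was partitioned between n-octanol and PBS by vortexing for 3 min at room temperature, then centrifuged for 5 min at 3000 rpm. Samples of the octanol (50 μL) and aqueous (500 μL) layers were counted. log D is the log of the octanol/PBS counts-per-gram ratio. The octanol layer was repartitioned until values were consistent. Measured in triplicate and repeated three times.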
# [26] = Chemical stability of the compound in saline solution after 6 hrs; assay type: physicochemical; details: buffer
# How it was run: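 Tracer kept in saline solution at room temperature, and stability followed during storage for up to 6 h.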
# [27] = test system: Brain; assay: Ratio of drug uptake in brain at 2 mins to drug uptake in brain at 60 mins in ICR mouse at 370 KBq/100 ul, iv; assay type: ADME, organism-based; details: in vivo; how it was run: as §2
# [28] = test system: Bone; assay: Drug uptake in ICR mouse bone at 370 kBq/100 ul, iv at 60 mins by gamma-counting analysis; assay type: ADME, organism-based, Bone element; details: in vivo, 1 h; how it was run: as §3
# [29] = test system: Bone; assay: Drug uptake in ICR mouse bone at 370 kBq/100 ul, iv at 30 mins by gamma-counting analysis; assay type: ADME, organism-based, Bone element; details: in vivo, 0.5 h; how it was run: as §3
# [30] = test system: Bone; assay: Drug uptake in ICR mouse bone at 370 kBq/100 ul, iv at 2 mins by gamma-counting analysis; assay type: ADME, organism-based, Bone element; details: in vivo; how it was run: as §3
# [31] = test system: Bone; assay: Drug uptake in ICR mouse bone at 370 kBq/100 ul, iv at 10 mins by gamma-counting analysis; assay type: ADME, organism-based, Bone element; details: in vivo; how it was run: as §3
# [32] = test system: Intestine; assay: Drug uptake in ICR mouse intestine assessed per organ at 370 kBq/100 ul, iv at 60 mins by gamma-counting analysis; assay type: ADME, organism-based; details: in vivo, 1 h; how it was run: as §1
smiles,measurement,setting,value
CNc1ccc(-c2nc3cc(OCC[18F])ccc3o2)cn1,Drug uptake,[1],33.66 %ID
same,Drug uptake,[2],9.87 %ID
same,Drug uptake,[3],3.89 %ID
same,Drug uptake,[4],5.59 %ID
same,Drug uptake,[5],3.24 %ID
same,Drug uptake,[6],3.04 % ID/g
same,Drug uptake,[7],3.52 % ID/g
same,Drug uptake,[8],2.57 % ID/g
same,Drug uptake,[9],7.45 % ID/g
same,Drug uptake,[10],2.29 % ID/g
same,Drug uptake,[11],4.14 % ID/g
same,Drug uptake,[12],1.64 % ID/g
same,Drug uptake,[13],3.95 % ID/g
same,Drug uptake,[14],10.48 % ID/g
same,Drug uptake,[15],2.05 % ID/g
same,Drug uptake,[16],1.84 % ID/g
same,Drug uptake,[17],2.34 % ID/g
same,Drug uptake,[18],1.55 % ID/g
same,Drug uptake,[19],1.69 % ID/g
same,Drug uptake,[20],7.23 % ID/g
same,Drug uptake,[21],Not Active
same,Ki,[22],8 nM
same,Drug uptake,[23],Not Active
same,"remaining at 1 h, 1.85 MBq",[24],> 95%
same,logD at 0.05 h,[25],3.52
same,Stability,[26],Stable
same,Ratio,[27],4.66
same,Drug uptake,[28],2.37 % ID/g
same,Drug uptake,[29],2.34 % ID/g
same,Drug uptake,[30],1.18 % ID/g
same,Drug uptake,[31],1.11 % ID/g
same,Drug uptake,[32],39.05 %ID
